# Results as given in ChEMBL document CHEMBL1143122, “Novel analogs of D-e-MAPP and B13. Part 1: synthesis and evaluation as potential anticancer agents” (Bioorg Med Chem, 2008).
# What was measured:
# U-251 = assay: Antiproliferative activity against human U251 cells after 48 hrs; type: functional; settings: U-251, 48 h
# Method in brief: (§1)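 NCI 60-cell-line screen. Lines grown in RPMI 1640 with 5% fetal bovine serum and 2 mM L-glutamine, plated at 5,000–40,000 cells/well according to doubling time, left 24 h at 37 °C in 5% CO2. Drug stocks in DMSO at 400-fold the top final concentration. Five 10-fold dilutions, 10−4 to 10−8 M, incubated 48 h. Growth read spectrophotometrically as net protein; GI50 taken as 50% reduction.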
# LOX IMVI = assay: Antiproliferative activity against human LOXIMVI cells after 48 hrs; type: functional
# Method in brief: (§2)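 NCI 60-cell screen. Cells were grown in RPMI 1640 with 5% FBS and 2 mM L-glutamine, then plated at 5,000–40,000 cells/well according to doubling time and preincubated for 24 h at 37 °C in 5% CO2. Compounds were dissolved in DMSO at 400× the top final concentration and tested at five 10-fold dilutions from 10−4 to 10−8 M for 48 h. Growth was read spectrophotometrically; GI50 is 50% net protein reduction.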
# Malme-3M = assay: Antiproliferative activity against human MALME3M cells after 48 hrs; type: functional; method in brief: as §2
# SK-MEL-2 = assay: Antiproliferative activity against human SKMEL2 cells after 48 hrs; type: functional; settings: SK-MEL-2, 48 h; method in brief: as §2
# SK-MEL-28 = assay: Antiproliferative activity against human SKMEL28 cells after 48 hrs; type: functional; settings: SK-MEL-28, 48 h; method in brief: as §2
# SK-MEL-5 = assay: Antiproliferative activity against human SKMEL5 cells after 48 hrs; type: functional; settings: SK-MEL-5, 48 h, read-out: Log LC50 (the source's name) (converted); method in brief: as §2
# UACC-62 = assay: Antiproliferative activity against human UACC62 cells after 48 hrs; type: functional; settings: UACC-62, 48 h; method in brief: as §1
# OVCAR-3 = assay: Antiproliferative activity against human OVCAR-3 cells after 48 hrs; type: functional; settings: OVCAR-3, 48 h; method in brief: as §2
# OVCAR-4 = assay: Antiproliferative activity against human OVCAR4 cells after 48 hrs; type: functional; settings: OVCAR-4, 48 h; method in brief: as §2
# OVCAR-5 = assay: Antiproliferative activity against human OVCAR5 cells after 48 hrs; type: functional; settings: OVCAR-5, 48 h; method in brief: as §2
# 786-0 = assay: Antiproliferative activity against human 786-0 cells after 48 hrs; type: functional; settings: 786-0, 48 h; method in brief: as §2
# ACHN = assay: Antiproliferative activity against human ACHN cells after 48 hrs; type: functional; method in brief: as §2
# CAKI-1 = assay: Antiproliferative activity against human CAKI1 cells after 48 hrs; type: functional; settings: CAKI-1, 48 h; method in brief: as §2
# RXF 393 = assay: Antiproliferative activity against human RXF393 cells after 48 hrs; type: functional; settings: RXF 393, 48 h; method in brief: as §2
# UO-31 = assay: Antiproliferative activity against human UO31 cells after 48 hrs; type: functional; settings: UO-31, 48 h; method in brief: as §1
# PC-3 = assay: Antiproliferative activity against human PC3 cells after 48 hrs; type: functional; settings: PC-3, 48 h; method in brief: as §2
# DU-145 = assay: Antiproliferative activity against human DU145 cells after 48 hrs; type: functional; settings: DU-145, 48 h; method in brief: as §2
# MDA-MB-231 = assay: Antiproliferative activity against human MDA-MB-231 cells after 48 hrs; type: functional; settings: MDA-MB-231, 48 h; method in brief: as §2
# MDA-MB-435 = assay: Antiproliferative activity against human MDA-MB-435 cells after 48 hrs; type: functional; settings: Homo sapiens, MDA-MB-435, 48 h; method in brief: as §2
# NCI-H226 = assay: Antiproliferative activity against human NCI-H226 cells after 48 hrs; type: functional; settings: NCI-H226, 48 h; method in brief: as §2
# NCI-H322M = assay: Antiproliferative activity against human NCI-H322M cells after 48 hrs; type: functional; method in brief: as §2
# NCI-H460 = assay: Antiproliferative activity against human NCI-H460 cells after 48 hrs; type: functional; settings: NCI-H460, 48 h; method in brief: as §2
# NCI-H522 = assay: Antiproliferative activity against human NCI-H522 cells after 48 hrs; type: functional; settings: NCI-H522, 48 h; method in brief: as §2
# COLO 205 = assay: Antiproliferative activity against human COLO205 cells after 48 hrs; type: functional; settings: COLO 205, 48 h; method in brief: as §2
# HCT-116 = assay: Antiproliferative activity against human HCT116 cells after 48 hrs; type: functional; settings: HCT-116, 48 h; method in brief: as §2
# HCT-15 = assay: Antiproliferative activity against human HCT15 cells after 48 hrs; type: functional; settings: Homo sapiens, HCT-15, 48 h; method in brief: as §2
# KM12 = assay: Antiproliferative activity against human KM12 cells after 48 hrs; type: functional; settings: Homo sapiens, KM12, 48 h; method in brief: as §2
# SF-295 = assay: Antiproliferative activity against human SF295 cells after 48 hrs; type: functional; settings: SF-295, 48 h; method in brief: as §2
# SNB-19 = assay: Antiproliferative activity against human SNB19 cells after 48 hrs; type: functional; settings: SNB-19, 48 h; method in brief: as §2
# MCF7 = assay: Antiproliferative activity against human MCF7 cells after 48 hrs; type: functional, cell-based; settings: MCF7, 48 h
# CCRF-CEM = assay: Antiproliferative activity against human CCRF-CEM cells after 48 hrs; type: functional; method in brief: as §2
# [1] = Antiproliferative activity against human […] cells after 48 hrs; type: functional; method in brief: as §2
# [2] = read-out: Log LC50 (the source's name) (converted)
structure (smiles),measurement,setting,value
CCCCCCCCCCCCCCN[C@H](C)[C@@H](O)c1ccccc1.Cl,GI50,U-251,1.86 µM
same,CC50,U-251; [2],5.89 µM
same,TGI,U-251; read-out: Log TGI (converted),3.31 µM
same,GI50,LOX IMVI,1.82 µM
same,LC50,LOX IMVI,5.89 µM
same,TGI,LOX IMVI; read-out: Log TGI (converted),3.31 µM
same,GI50,Malme-3M,1.95 µM
same,LC50,Malme-3M,6.03 µM
same,TGI,Malme-3M; read-out: Log TGI (converted),3.39 µM
same,GI50,SK-MEL-2,2 µM
same,LC50,SK-MEL-2,8.13 µM
same,TGI,SK-MEL-2; read-out: Log TGI (converted),3.98 µM
same,GI50,SK-MEL-28,1.86 µM
same,LC50,SK-MEL-28,5.75 µM
same,TGI,SK-MEL-28; read-out: Log TGI (converted),3.24 µM
same,CC50,SK-MEL-5,100 µM
same,GI50,UACC-62,1.82 µM
same,LC50,UACC-62,6.61 µM
same,TGI,UACC-62; read-out: Log TGI (converted),3.47 µM
same,GI50,OVCAR-3,1.74 µM
same,LC50,OVCAR-3,6.03 µM
same,TGI,OVCAR-3; read-out: Log TGI (converted),3.24 µM
same,GI50,OVCAR-4,2.14 µM
same,LC50,OVCAR-4,6.76 µM
same,TGI,OVCAR-4; read-out: Log TGI (converted),3.8 µM
same,GI50,OVCAR-5,2 µM
same,CC50,OVCAR-5; [2],6.17 µM
same,TGI,OVCAR-5; read-out: Log TGI (converted),3.47 µM
same,GI50,786-0,1.74 µM
same,CC50,786-0; [2],5.75 µM
same,TGI,786-0; read-out: Log TGI (converted),3.16 µM
same,GI50,ACHN,1.86 µM
same,CC50,ACHN; [2],5.89 µM
same,TGI,ACHN; read-out: Log TGI (converted),3.31 µM
same,GI50,CAKI-1,1.95 µM
same,CC50,CAKI-1; [2],5.75 µM
same,TGI,CAKI-1; read-out: Log TGI (converted),3.39 µM
same,GI50,RXF 393,1.38 µM
same,CC50,RXF 393; [2],5.5 µM
same,TGI,RXF 393; read-out: Log TGI (converted),2.75 µM
same,GI50,UO-31,1.74 µM
same,LC50,UO-31,5.89 µM
same,TGI,UO-31; read-out: Log TGI (converted),3.24 µM
same,GI50,PC-3,1.86 µM
same,LC50,PC-3,5.89 µM
same,TGI,PC-3; read-out: Log TGI (converted),3.31 µM
same,GI50,DU-145,1.48 µM
same,CC50,DU-145; [2],5.25 µM
same,TGI,DU-145; read-out: Log TGI (converted),2.82 µM
same,GI50,MDA-MB-231,1.74 µM
same,LC50 (50% lethal concentration),MDA-MB-231,6.46 µM
same,TGI,MDA-MB-231; read-out: Log TGI (converted),3.39 µM
same,GI50,MDA-MB-435,1.78 µM
same,LC50,MDA-MB-435,5.62 µM
same,TGI,MDA-MB-435; read-out: Log TGI (converted),3.16 µM
same,GI50,NCI-H226,1.86 µM
same,CC50,NCI-H226; [2],7.08 µM
same,TGI,NCI-H226; read-out: Log TGI (converted),3.63 µM
same,GI50,NCI-H322M,1.91 µM
same,CC50,NCI-H322M; [2],5.89 µM
same,TGI,NCI-H322M; read-out: Log TGI (converted),3.31 µM
same,GI50,NCI-H460,1.78 µM
same,CC50,NCI-H460; [2],6.17 µM
same,TGI,NCI-H460; read-out: Log TGI (converted),3.31 µM
same,GI50,NCI-H522,1.91 µM
same,CC50,NCI-H522; [2],6.61 µM
same,TGI,NCI-H522; read-out: Log TGI (converted),3.55 µM
same,GI50,COLO 205,1.91 µM
same,CC50,COLO 205; [2],6.17 µM
same,TGI,COLO 205; read-out: Log TGI (converted),3.39 µM
same,GI50,HCT-116,1.86 µM
same,LC50,HCT-116,5.75 µM
same,TGI,HCT-116; read-out: Log TGI (converted),3.24 µM
same,GI50,HCT-15,1.82 µM
same,LC50,HCT-15,5.89 µM
same,TGI,HCT-15; read-out: Log TGI (converted),3.24 µM
same,GI50,KM12,1.82 µM
same,CC50,KM12; [2],5.62 µM
same,TGI,KM12; read-out: Log TGI (converted),3.16 µM
same,GI50,SF-295,1.82 µM
same,LC50,SF-295,6.17 µM
same,TGI,SF-295; read-out: Log TGI (converted),3.39 µM
same,GI50,SNB-19,1.74 µM
same,TGI,SNB-19; read-out: Log TGI (converted),3.09 µM
same,IC50,MCF7,3.5 µM
same,GI50,CCRF-CEM,1.45 µM
same,CC50,CCRF-CEM; [2],7.59 µM
same,TGI,CCRF-CEM; read-out: Log TGI (converted),3.31 µM
same,GI50,[1],1.62 µM
same,LC50,[1],6.03 µM
same,TGI,[1]; read-out: Log TGI (converted),3.09 µM
